Tests used:
[1] = target: T1, Casein kinase I isoform gamma-2 (Homo sapiens, UniProt P78368)
[2] = target: Glycogen synthase kinase-3 beta (Homo sapiens, UniProt P49841)
[3] = target: T1, Casein kinase I isoform gamma-2; assay: Inhibition of human CK1-gamma2 in HEK293 cells assessed as inhibition of doxcycline-induced LRP6 phosphorylation after 2 hrs by electrochemiluminescence analysis; format: cell-based
[4] = Selectivity ratio of IC50 for CK1-delta to IC50 for CK1-gamma2
[5] = target: Casein kinase I isoform alpha (Homo sapiens, UniProt P48729); assay: Inhibition of CK1-alpha using biotin[long chain]-KKRRRAL{pS}VATLPGL substrate in presence of 8 uM ATP
Casein kinase I isoform alpha, sequence (P48729 whole entry, canonical isoform): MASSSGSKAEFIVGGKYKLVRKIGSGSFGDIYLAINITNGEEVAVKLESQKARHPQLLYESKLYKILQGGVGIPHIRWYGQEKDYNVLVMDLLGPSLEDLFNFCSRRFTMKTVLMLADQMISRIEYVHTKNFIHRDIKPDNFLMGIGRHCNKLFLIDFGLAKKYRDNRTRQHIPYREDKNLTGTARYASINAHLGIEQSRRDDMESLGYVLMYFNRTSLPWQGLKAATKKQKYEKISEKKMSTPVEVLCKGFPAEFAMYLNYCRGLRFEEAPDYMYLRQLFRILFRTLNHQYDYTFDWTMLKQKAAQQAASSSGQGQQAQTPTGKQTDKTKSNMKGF

[6] = Selectivity ratio of IC50 for CK1-alpha to IC50 for CK1-gamma2
[7] = target: T1, Casein kinase I isoform gamma-2; assay: Inhibition of CK1-gamma2 in human RKO cell assessed as inhibition of Wnt3a-induced Wnt signaling treated 1 hr prior to Wnt3a ligand addition measured after 18 to 24 hrs by luciferase reporter gene assay
[8] = target: Casein kinase I isoform delta (Homo sapiens, UniProt P48730)
Casein kinase I isoform delta, sequence (P48730 whole entry, canonical isoform): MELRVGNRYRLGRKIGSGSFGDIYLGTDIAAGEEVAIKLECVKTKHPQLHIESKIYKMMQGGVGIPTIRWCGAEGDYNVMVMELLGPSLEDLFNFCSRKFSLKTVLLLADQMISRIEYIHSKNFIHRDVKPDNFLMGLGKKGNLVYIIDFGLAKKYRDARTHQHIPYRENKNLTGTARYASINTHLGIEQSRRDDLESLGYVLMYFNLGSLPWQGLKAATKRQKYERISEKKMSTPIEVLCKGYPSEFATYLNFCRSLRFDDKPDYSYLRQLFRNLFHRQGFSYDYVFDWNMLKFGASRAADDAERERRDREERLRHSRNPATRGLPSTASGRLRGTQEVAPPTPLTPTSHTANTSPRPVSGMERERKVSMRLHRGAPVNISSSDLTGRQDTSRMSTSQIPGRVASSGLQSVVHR

[9] = Plasma protein binding in mouse; format: ADME, cell-free; settings: read-out: PPB (converted)
[10] = Half life in […] mouse at 30 mg/kg, po; format: ADME, organism-based; design: dose 30 mg/kg, route oral; settings: in vivo
Summary of the method: (§1)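 Oral PK in male CD1 mice, 3 animals per study, dosed at 30 mg/kg po. Vehicle: 10.0% Pluronic F68 / 30.0% HPBCD / 60.0% water with MSA, pH 2.5. Cmax, t1/2, Tmax and AUC were taken from plasma exposure.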

[11] = Tmax in […] mouse at 30 mg/kg, po; format: ADME, organism-based; design: dose 30 mg/kg, route oral; settings: in vivo
Summary of the method: as §1

[12] = Intrinsic clearance in human liver microsomes at 1 uM after 30 mins; format: ADME, Microsome; settings: read-out: CLH
Summary of the method: (§2)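 Liver microsome turnover (human or rat): compound at 1 μM incubated with microsomes for 30 min. Intrinsic clearance reported in μL/(min·mg).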

[13] = Intrinsic clearance in rat liver microsomes at 1 uM after 30 mins; format: ADME, Microsome; settings: read-out: CLH
Summary of the method: as §2

[14] = AUC in […] mouse at 30 mg/kg, po; format: ADME, organism-based; design: dose 30 mg/kg, route oral; settings: plasma
Summary of the method: as §1

[15] = Cmax in […] mouse at 30 mg/kg, po; format: ADME, organism-based; design: dose 30 mg/kg, route oral; settings: in vivo
Summary of the method: as §1

[16] = Plasma concentration in HEK-293 cells xenografted in nude mouse at 50 mg/kg, po after 6 hrs; format: ADME, organism-based, HEK293; design: dose 50 mg/kg, route oral
Summary of the method: (§3)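 Athymic nude mice carried subcutaneous tumors of HEK293 cells constitutively expressing LRP6 with doxycycline-inducible CK1γ. Doxycycline (0.5 mg/mL) was given in drinking water for 24 h to stimulate LRP6 phosphorylation, then compound was dosed orally at 50 mg/kg. Tumor and plasma were collected 6 h post-dose. Tumor phospho-LRP6 was quantified by electrochemiluminescent assay, and plasma total and unbound exposure were determined.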

Plasma = assay: Unbound concentration in HEK293 cells xenografted in nude mouse at 50 mg/kg, po after 6 hrs; format: ADME, organism-based; design: dose 50 mg/kg, route oral; settings: in vivo
Summary of the method: as §3

[17] = Plasma protein binding in rat; format: ADME, cell-free; settings: read-out: PPB (converted)
Mus musculus = assay: Inhibition of CK1-gamma-mediated LRP6 phosphorylation in HEK293 cells xenografted in nude mouse at 50 mg/kg, po after 6 hrs by electrochemiluminescent assay; format: functional; settings: HEK293, 6 h
Summary of the method: as §3

T1 sequence (P78368 whole entry, canonical isoform): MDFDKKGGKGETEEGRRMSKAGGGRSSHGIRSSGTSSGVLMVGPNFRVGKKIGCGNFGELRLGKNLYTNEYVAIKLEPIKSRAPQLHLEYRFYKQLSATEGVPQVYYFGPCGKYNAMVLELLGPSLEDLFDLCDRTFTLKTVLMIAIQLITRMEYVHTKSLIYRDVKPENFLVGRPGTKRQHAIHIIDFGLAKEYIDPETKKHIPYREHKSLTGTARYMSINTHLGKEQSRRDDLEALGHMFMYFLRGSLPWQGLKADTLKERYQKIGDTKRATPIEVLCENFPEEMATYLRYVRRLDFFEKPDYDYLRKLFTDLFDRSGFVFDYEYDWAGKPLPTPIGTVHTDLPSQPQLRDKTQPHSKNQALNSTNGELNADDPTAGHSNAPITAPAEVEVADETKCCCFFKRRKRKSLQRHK
Glycogen synthase kinase-3 beta, sequence (P49841 whole entry, canonical isoform): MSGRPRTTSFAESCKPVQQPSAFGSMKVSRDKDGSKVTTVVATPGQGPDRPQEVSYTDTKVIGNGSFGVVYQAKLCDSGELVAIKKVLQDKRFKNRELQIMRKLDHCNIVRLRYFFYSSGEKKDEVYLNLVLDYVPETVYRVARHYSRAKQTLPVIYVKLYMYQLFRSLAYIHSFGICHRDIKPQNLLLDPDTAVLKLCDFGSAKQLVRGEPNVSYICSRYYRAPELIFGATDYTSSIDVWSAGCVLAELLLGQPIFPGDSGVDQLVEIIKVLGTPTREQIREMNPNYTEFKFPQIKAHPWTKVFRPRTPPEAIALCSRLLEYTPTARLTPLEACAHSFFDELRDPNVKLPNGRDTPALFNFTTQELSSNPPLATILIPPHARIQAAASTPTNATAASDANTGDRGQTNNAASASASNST

Row | IC50 [1] | IC50 [2] | IC50 [5] | Ratio IC50 [6] | IC50 [7] | IC50 [8] | Structure (SMILES) | further results
1 | 80 nM | > 30 µM | 95 nM | – | – | 168 nM | COc1cnc(OCc2ccc(F)cc2)nc1-c1cc2c([nH]1)CCNC2=O | –
2 | 5 nM | 10.8 µM | 251 nM | 50 | 254 nM | 40 nM | COc1cnc(COc2ccc(F)c(F)c2)cc1-c1cc2c([nH]1)CCNC2=O | IC50 [3]: 200 nM; fraction unbound [9]: 0.049; half-life [10]: 162 min; Ratio IC50 [4]: 8; concentration at 6 h [16]: 2700 nM; Tmax [11]: 19.8 min; Concentration (Plasma): 0.13 µM; fraction unbound [17]: 0.031; microsomal CLint at 1 µM [12]: 59 µL/min/mg; microsomal CLint at 1 µM [13]: 46 µL/min/mg; AUC [14]: 15.4 µM·h; inhibition in vivo at 50 mg/kg (Mus musculus): 42%; Cmax [15]: 9.72 µM
3 | 24 nM | 1.12 µM | 146 nM | 6 | – | 58 nM | COc1cnc(COc2ccc(F)cc2)nc1-c1cc2c([nH]1)CCNC2=O | –
4 | 3 nM | 53.3 µM | 442 nM | 147 | 537 nM | 59 nM | COc1cnc(COc2ccc(F)cc2C)cc1-c1cc2c([nH]1)CCNC2=O | Ratio IC50 [4]: 20

Second part, the molecule before the results:

Row | Structure (SMILES) | IC50 [1] | IC50 [2] | IC50 [5] | Ratio IC50 [6] | IC50 [7] | IC50 [8] | further results
5 | COc1cnc(CCc2ccc(F)cc2)nc1-c1cc2c([nH]1)CCNC2=O | 17 nM | 25.6 µM | – | – | – | – | –
6 | COc1cnc(-c2cnc3ccccc3c2)nc1-c1cc2c([nH]1)CCNC2=O | 8 nM | 0.00149 µM | 9 nM | 1 | > 3330 nM | 68 nM | IC50 [3]: 348 nM; Ratio IC50 [4]: 8
7 | COc1cnc(/C=C/c2ccc(F)cc2)nc1-c1cc2c([nH]1)CCNC2=O | 50 nM | 1.22 µM | – | – | – | – | –
8 | COc1cnc(NCc2ccccc2)nc1-c1cc2c([nH]1)CCNC2=O | 33 nM | 0.098 µM | 19 nM | – | – | 22 nM | –
9 | COc1cnc(COc2cc(F)c(F)cc2C)cc1-c1cc2c([nH]1)CCNC2=O | 4 nM | 38.1 µM | – | – | 44 nM | – | IC50 [3]: 87 nM; fraction unbound [9]: 0.008; half-life [10]: 84 min; Tmax [11]: 70.2 min; microsomal CLint at 1 µM [12]: 177 µL/min/mg; microsomal CLint at 1 µM [13]: 106 µL/min/mg; AUC [14]: 2.1 µM·h; Cmax [15]: 0.56 µM
10 | COc1cnc(Nc2ccccc2)nc1-c1cc2c([nH]1)CCNC2=O | 8 nM | 0.016 µM | – | – | – | – | –
11 | COc1cnc(Oc2ccccc2)nc1-c1cc2c([nH]1)CCNC2=O | 853 nM | > 62.5 µM | 18500 nM | – | – | 4860 nM | –
12 | COc1cnc(CCc2ccc(F)cc2)cc1-c1cc2c([nH]1)CCNC2=O | – | > 62.5 µM | – | – | – | – | –
13 | COc1cnc(COc2ccc(F)cc2F)cc1-c1cc2c([nH]1)CCNC2=O | 3 nM | 4 µM | 225 nM | 75 | 394 nM | 36 nM | Ratio IC50 [4]: 12
14 | COc1cnc(COc2ccc(F)cc2)cc1-c1cc2c([nH]1)CCNC2=O | 5 nM | 7.83 µM | – | – | 584 nM | – | –

From ChEMBL document CHEMBL2203014, “Structure-Based Design of Potent and Selective CK1γ Inhibitors” (ACS Med Chem Lett, 2012)
